According to ChEMBL document CHEMBL1143755, “Food web-specific biomagnification of persistent organic pollutants” (Science, 2007):

How the values were obtained:
Homo sapiens = organism: Homo sapiens; experiment: Biomagnification factors in human; format: ADME, organism-based; details: in vivo
Outline: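 Modelled, not measured: a bioaccumulation model using fugacity D-values (respiration, diet, faeces, urine, metabolism, lactation, growth) gives BMF as fB/fD or CB/CD relative to diet. The Inuit diet is taken as Arctic fish and wildlife (caribou, ringed seal, walrus, beluga) plus southern Canadian agricultural foods, the latter simulated from Great Lakes food chains. KOA is evaluated at 37 °C.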

[1] = Biomagnification factors in Diporeia; format: ADME
[2] = Octanol-air partition coefficient, log KOA of the compound; format: physicochemical
[3] = Octanol-water partition coefficient, log KOW of the compound; format: physicochemical

Question: Which results are given for O=S(=O)(c1ccc(Cl)cc1)c1cc(Cl)c(Cl)cc1Cl [TETRADIFON]?
Answer: BMF (Homo sapiens): 97; BMF [1]: < 1; log KOA [2]: 11.4; logP ([3]; read-out: LogP): 4.6

Question: For Brc1ccc(Oc2ccc(Br)cc2Br)c(Br)c1, which BMF (Homo sapiens) is on record?
Answer: 98

Question: What about the BMF [1] of the same molecule?
Answer: 2.2

Question: What about the “log KOA” value [2] of the same molecule?
Answer: 9.8

Question: What about the logP ([3]; read-out: LogP) of the same molecule?
Answer: 6

Question: For Brc1c(Br)c(Br)c(Oc2c(Br)c(Br)c(Br)c(Br)c2Br)c(Br)c1Br, which BMF (Homo sapiens) is on record?
Answer: 8

Question: What about the BMF [1] of the same molecule?
Answer: 1

Question: What about the “log KOA” value [2] of the same molecule?
Answer: 13.1

Question: What about the logP [3] of the same molecule?
Answer: 9.9

Question: What does the source list for O=S1OC[C@@H]2[C@H](CO1)[C@@]1(Cl)C(Cl)=C(Cl)[C@@]2(Cl)C1(Cl)Cl (stereo partly specified)?
Answer: BMF (Homo sapiens): 23; BMF [1]: < 1; log KOA [2]: 7.1; logP ([3]; read-out: LogP): 3.7

Question: Which BMF (Homo sapiens) does the source give for Cc1c([N+](=O)[O-])c(C)c([N+](=O)[O-])c(C(C)(C)C)c1[N+](=O)[O-] here?
Answer: 89

Question: And the BMF [1]?
Answer: < 1

Question: What about the “log KOA” value [2] of the same molecule?
Answer: 8.9

Question: What about the logP ([3]; read-out: LogP) of the same molecule?
Answer: 4.1

Question: With Clc1cc(Cl)c(-c2cc(Cl)c(Cl)c(Cl)c2Cl)cc1Cl as the molecule, how does the BMF (Homo sapiens) read?
Answer: 95

Question: What about the BMF [1] of the same molecule?
Answer: 2.5

Question: What about the “log KOA” value [2] of the same molecule?
Answer: 10.9

Question: What about the logP ([3]; read-out: LogP) of the same molecule?
Answer: 7.5

Question: Which results are given for Clc1cc(Cl)c(Cl)c(Cl)c1Cl [PENTACHLOROBENZENE]?
Answer: BMF (Homo sapiens): 16; BMF [1]: < 1; log KOA [2]: 6.9; logP ([3]; read-out: LogP): 5

Question: With ClC1=C(Cl)[C@]2(Cl)[C@@H]3[C@@H]4C[C@@H]([C@H]5O[C@@H]45)[C@@H]3[C@@]1(Cl)C2(Cl)Cl [DIELDRIN] as the molecule, how does the BMF (Homo sapiens) read?
Answer: 93

Question: And the BMF [1]?
Answer: 1.7

Question: What about the “log KOA” value [2] of the same molecule?
Answer: 8.8

Question: What about the logP ([3]; read-out: LogP) of the same molecule?
Answer: 5.4

Question: Which results are given for Clc1cc(Cl)cc(Cl)c1 [1,3,5-TRICHLOROBENZENE]?
Answer: BMF (Homo sapiens): < 1; BMF [1]: < 1; log KOA [2]: 4.7; logP ([3]; read-out: LogP): 3.5

Question: Which results are given for Brc1ccc(Oc2cc(Br)c(Br)cc2Br)c(Br)c1?
Answer: BMF (Homo sapiens): 98; BMF [1]: 2.5; log KOA [2]: 11.2; logP ([3]; read-out: LogP): 6.8

Question: For Cl[C@H]1[C@H](Cl)[C@@H](Cl)[C@H](Cl)[C@@H](Cl)[C@@H]1Cl [BETA-HEXACHLOROCYCLOHEXANE], which BMF (Homo sapiens) is on record?
Answer: 84

Question: What about the BMF [1] of the same molecule?
Answer: < 1

Question: And the “log KOA” value [2]?
Answer: 8.9

Question: What about the logP ([3]; read-out: LogP) of the same molecule?
Answer: 3.8

Question: Which results are given for ClC(Cl)=C(Cl)C(Cl)=C(Cl)Cl [HEXACHLOROBUTADIENE]?
Answer: BMF (Homo sapiens): < 1; BMF [1]: < 1; log KOA [2]: 3.9; logP ([3]; read-out: LogP): 4.5

Question: Which results are given for Clc1cc(Cl)c(-c2cc(Cl)c(Cl)cc2Cl)cc1Cl [2,2',4,4',5,5'-HEXACHLOROBIPHENYL]?
Answer: BMF (Homo sapiens): 96; BMF [1]: 2.5; log KOA [2]: 9.6; logP ([3]; read-out: LogP): 7.5

Question: Which BMF (Homo sapiens) does the source give for Clc1cc(Cl)c(Cl)cc1Cl here?
Answer: 5.9

Question: What about the BMF [1] of the same molecule?
Answer: < 1

Question: And the “log KOA” value [2]?
Answer: 6.3

Question: And the logP ([3]; read-out: LogP)?
Answer: 4.7

Question: With C=Cc1ccccc1 [STYRENE] as the molecule, how does the BMF (Homo sapiens) read?
Answer: < 1

Question: What about the BMF [1] of the same molecule?
Answer: < 1

Question: What about the “log KOA” value [2] of the same molecule?
Answer: 4.9

Question: And the logP ([3]; read-out: LogP)?
Answer: 2.5

Question: Which BMF (Homo sapiens) does the source give for CCCN(CCC)c1c([N+](=O)[O-])cc(C(F)(F)F)cc1[N+](=O)[O-] [TRIFLURALIN] here?
Answer: 28

Question: What about the BMF [1] of the same molecule?
Answer: < 1

Question: And the “log KOA” value [2]?
Answer: 7.2

Question: And the logP ([3]; read-out: LogP)?
Answer: 4.4

Question: With OC(c1ccc(Cl)cc1)(c1ccc(Cl)cc1)C(Cl)(Cl)Cl [DICOFOL] as the molecule, how does the BMF (Homo sapiens) read?
Answer: 76

Question: What about the BMF [1] of the same molecule?
Answer: < 1

Question: And the “log KOA” value [2]?
Answer: 8.9

Question: And the logP ([3]; read-out: LogP)?
Answer: 3.5

Question: Which results are given for Clc1c(Cl)c(Cl)c(Cl)c(Cl)c1Cl [PERCHLOROBENZENE]?
Answer: BMF (Homo sapiens): 55; BMF [1]: 1.8; log KOA [2]: 7.7; logP ([3]; read-out: LogP): 5.5

Question: With ClC1(Cl)C2(Cl)C3(Cl)C4(Cl)C(Cl)(Cl)C5(Cl)C3(Cl)C1(Cl)C5(Cl)C24Cl (stereo unspecified) [MIREX] as the molecule, how does the BMF (Homo sapiens) read?
Answer: 82

Question: What about the BMF [1] of the same molecule?
Answer: 1

Question: And the “log KOA” value [2]?
Answer: 9.6

Question: What about the logP ([3]; read-out: LogP) of the same molecule?
Answer: 8.1
